Laboratory results: ChEMBL document CHEMBL4513216, “Probing the Open Global Health Chemical Diversity Library for Multistage-Active Starting Points for Next-Generation Antimalarials” (ACS Infect Dis, 2020)

assay: Toxicity liver stage against HepG2, at 10uM; type: cell-based; set-up: test concentration 10 uM, cell line HepG2-A16-CD81EGFP; conditions: human, HepG2-A16-CD81EGFP cells; read-out: INHIBITION
Method in brief: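 Uninfected HepG2-A16-CD81EGFP cells, 3 × 10^3 per well, 1536-well, plated on prespotted compound at 10 μM final, parasite-free screening media added to match infected plates; puromycin 10 μM positive, DMSO 0.5% negative; run in parallel with 48 h PbLuc assay at 37 °C, 5% CO2; viability by CellTiter-Glo luminescence, normalized to controls.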

SMILES	cytotoxicity at 10 µM
O=C(NC[C@H]1OC[C@@H](NC(=O)c2ccccc2)[C@@H]1O)c1ccncc1	2.55%
CC[C@H]1CN2CC[C@H]1C[C@@H]2CNCc1ccc2c(c1)OCO2	-5.9%
COC1CCN(C(=O)CC(C)(C)C)CC(=O)N(C)c2ccccc21 (stereo unspecified)	2.44%
O=C1CC(c2ccc(C(=O)O)cc2)c2cnn(Cc3ccco3)c2N1 (stereo unspecified)	-0.869%
O=C(CCc1nc2cc(Br)cnc2[nH]1)NCCN1CCOCC1	5.08%
Cc1nc(N(C)C)nc(C)c1NS(=O)(=O)c1ccc(F)cc1F	-3.58%
Cn1nc(CNC(=O)c2ccc3nsnc3c2)c2c1CCOC2	6.53%
OCc1cnc(Nc2ccccc2)nc1	11.3%
CN(C)C(=O)N1CCC(C2C(=O)Nc3ccccc32)CC1 (stereo unspecified)	11.9%
COCC(=O)N1CCC2(CC1)NC(=O)[C@H]1CN(C(=O)N(C)C)C[C@H]12	7%
Cc1cccc(CN2C(=O)CCC23CCN(C(=O)c2ccco2)CC3)c1	6.09%
CCn1cc2c(n1)C(COCC1CC1)CN(C(=O)c1cc(C)on1)C2 (stereo unspecified)	17.8%
CC(C)NC(=O)c1ccc2c(c1)C(c1nc[nH]n1)CN2C (stereo unspecified)	-141%
COCC1c2nnn(CC3CC3)c2CCN1C(=O)c1cc(C)on1 (stereo unspecified)	-132%
COC(=O)Cn1nc(-c2ccccc2F)ccc1=O	8.01%
CCOC(=O)N1CCN(C(=O)c2snnc2-c2ccccc2)CC1	0.847%
CCc1nn(-c2cc(Oc3cccc(C)c3)nc(C)n2)c(N)c1C#N	-9.8%
CCCNC(=O)Cn1nc(C(C)C)c2cnn(C(C)(C)C)c2c1=O	-20%
Cc1occc1C(=O)N1CCCC(C2=Nc3ccccc3S(=O)(=O)N2)C1 (stereo unspecified)	4.03%
CNC(=O)C1(C)CN(c2nnc(C)c3ccccc23)CCO1 (stereo unspecified)	-1.61%
Cc1nc(C2CCCN(S(C)(=O)=O)C2)sc1Br (stereo unspecified)	-10.3%
CC(C)(C)C(=O)N1CCCC1c1nccnc1Cl (stereo unspecified)	2.83%
CN(C)S(=O)(=O)N1CCC(C)(c2ncc(C(N)=O)s2)CC1	-0.318%

SMILES	cytotoxicity at 10 µM
Cc1c(CN2CCCC2(C)C(=O)N2CCOCC2)cnn1C (stereo unspecified)	-6.29%
CN(C)C(=O)C1CCc2nnc(C(C)(C)C)n21 (stereo unspecified)	3.13%
Cc1ccnc(NC(=O)c2c(C)oc(C)c2C)c1	17.2%
CC(C)(C)c1cnc(CN2CCCS(=O)(=O)CC2)o1	-3.97%
c1cc(CNCCC2CCCO2)ccn1 (stereo unspecified)	-0.95%
CC(c1ccc(F)cc1F)N1CCN(CCC(=O)NC(N)=O)CC1 (stereo unspecified)	-8.58%
CNC(=O)C1CCCCN1C(=O)Cc1csc(-c2ccc(C)o2)n1 (stereo unspecified)	8.61%
CCN(CCC#N)Cn1ncc2cn(-c3ccccc3)nc2c1=O	-14.5%
CC(CNC(=O)CCn1cncn1)N1CCc2ccccc21 (stereo unspecified)	-157%
Cc1ccc(C)n1-c1ccsc1C(=O)NCC(=O)N1CCCC1	-143%
CCc1noc(Cn2c(=O)c3c(C(F)(F)F)cc(C)nc3n2C)n1	-3.44%
Cc1ccc(NC(=O)N2CCCN(C(N)=O)CC2)s1	-6.58%
Cc1ncsc1C(=O)NCCNC(=O)OC(C)(C)C	4.73%
Cc1n[nH]c(C2CN(CC(=O)NCc3sccc3C)CCO2)n1 (stereo unspecified)	-4.75%
O=S(=O)(NCC1COc2ccccc2C1)N1CCCCC1 (stereo unspecified)	-0.628%
COc1c(CNCc2cccnc2N2CCOCC2)c(C)nn1C	-151%
CCc1nnc2n1CCN(C(=O)c1ccc3cc[nH]c3c1)C2	-6.43%
CC(NC(=O)CCCOc1cccc(F)c1)c1ccncc1 (stereo unspecified)	-3.6%
CCc1ccc(CNc2ccccc2CN2CCC(O)CC2)o1	4.34%
Cc1ccccc1CN1CCCN(C(=O)c2ccn(C)c(=O)c2)CC1	1.62%
CC(C(=O)NCC1CCN(c2ccncc2)CC1)S(C)(=O)=O (stereo unspecified)	17.4%
CC(CCS(C)(=O)=O)NC(=O)NCc1ccc2ccccc2c1 (stereo unspecified)	-137%
CCc1cccc(NC(=O)CNc2ccccc2OCCC(=O)OC)c1	7.53%

SMILES	cytotoxicity at 10 µM
O=C(c1cnccn1)N(CCO)Cc1cc(Br)ccc1F	5.64%
CCCn1nnnc1COc1ccc(C(=O)OC)cc1OC	-1.9%
CNC(=O)c1cccc(NC(=O)CN2CCCN(S(C)(=O)=O)CC2)c1	3.56%
CCNc1nnc(SC(C(=O)NCc2cccnc2)C(C)C)s1 (stereo unspecified)	-13.3%
CN(CC1CCOCC1)C(=O)NCCCN1CCCCC1	0.105%
COc1ccccc1C(C)Nc1ncc(C(N)=O)cc1Cl (stereo unspecified)	8.74%
N#Cc1c(F)cccc1N1CCN(C(=O)Nc2nncs2)CC1	-0.908%
CNC(=O)CS(=O)(=O)Cc1coc(-c2ccc(OC)cc2)n1	-2.95%
CCSc1cc(C(=O)NCCC(=O)Nc2ccccn2)ccn1	-8.62%
O=C(c1cscn1)N1CCc2ncnc(-c3ccncc3)c2CC1	-4.71%
CN(C)CCCN1CC2(CCN(C3CCCOC3)CC2)OC1=O (stereo unspecified)	-5%
CC(C)(C)c1cc(=O)[nH]c(-c2ccccc2CN2CCCCCC2)n1	-42%
Cc1nc(N)sc1C(=O)N1CCCC(COc2ccc(F)cc2)C1 (stereo unspecified)	-143%
CN(CCCc1ccccc1)C(=O)c1ccccc1NCC(=O)O	-6.96%
CCS(=O)(=O)c1ncc(CN(C)CCc2ccccn2)n1CCOC	-3.98%
Cc1cccc(-c2nc3cc(S(=O)(=O)N4CCCC4)ccc3n2C)n1	16.8%
CNc1cc(-c2ccc(COCCN)cc2)c2cc[nH]c2n1	5.89%
COCc1nc(CNc2cc(C)nc(-c3ccccc3)n2)no1	7.06%
CC(C)=CCN1CCN(C(=O)c2cc(C(C)C)no2)[C@H]2CS(=O)(=O)C[C@H]21	-7.86%
COCc1ncn(Cc2nc(-c3ccco3)oc2C)n1	-8.53%
COc1ccc(Cl)cc1CN(C)C(=O)CN1C(=O)CCC1C (stereo unspecified)	0.277%
CCC[C@@H]1CN(Cc2ccccc2SC)C[C@H]1NC(C)=O	-5.73%
CC(C)(N)c1cn(C2CCN(C3CCSCC3)CC2)nn1	-10.7%

SMILES	cytotoxicity at 10 µM
COCCOCC(=O)N1CCC2(CCCN(C3CCOCC3)C2=O)C1 (stereo unspecified)	-133%
Cc1cnc(Cn2cc(-c3cccc(C(C)N(C)C)c3)nn2)cn1 (stereo unspecified)	-0.807%
CCc1ccc(-c2c(C)c(-c3cnn(C)c3)nc(N)c2C#N)o1	-133%
O=C(O)c1cc(-c2ccncc2)cc(S(=O)(=O)N2CCCCCC2)c1	2.05%
CCNC(=O)[C@@H]1C[C@@H](NC(=O)c2cccn2C)CN1CCCSC	-122%
CCOCCOc1ccccc1C(=O)N1CCCC(c2ncc[nH]2)C1 (stereo unspecified)	-14.2%
Cc1cnn(CC2CN(Cc3cccnc3)CCO2)c1 (stereo unspecified)	-3.27%
CC(C)CC(=O)NS(=O)(=O)c1ccc2c(c1)OCCCO2	-9.02%
CC(C)c1nc2c(n1C)CCN(Cc1nc(-c3cccnc3)no1)C2	-1.43%
COc1c(CNCCNC(=O)c2ccccc2F)c(C)nn1C	-0.644%
CCCNC(=O)NC(=O)CNC(C)(C)c1ccc2c(c1)OCO2	-12.7%
CC1COCCN1Cc1nc(-c2ccsc2)no1 (stereo unspecified)	-17.8%
Cc1ccc(-c2cc(C(=O)NCCN3CCCS3(=O)=O)[nH]n2)o1	-7.98%
Cc1nc(CN2CCCC(NCCCc3ccccc3)C2)no1 (stereo unspecified)	-3.9%
Cc1cccc(NC2CCN(C(=O)Nc3cc(F)ccc3F)CC2)n1	-10.7%
Cc1noc2ncc(C(=O)N3CCCC3c3ccsc3)cc12 (stereo unspecified)	-10.4%
CN(C)c1cc(CNC(=O)c2c(F)cccc2F)ccn1	-18.1%
CC(C)c1cnc(CN(C)C2CCN(CCCc3cnn(C)c3)C2)o1 (stereo unspecified)	-13.3%
CCc1ncc2c(n1)CN(CC(=O)Nc1cc(C)on1)CC2	0.049%
COc1cccc(CN2CCCC(c3cc(C(N)=O)[nH]n3)C2)c1 (stereo unspecified)	-1.67%
Cn1nc2c(cc1=O)CN(Cc1nc(-c3ccco3)no1)CC2	1.22%
O=C(NCCc1ccc(I)s1)N1CCC1	-11.1%
Cc1cnn(CC(C)NCc2nc(-c3ccsc3)oc2C)c1 (stereo unspecified)	-2.6%

SMILES	cytotoxicity at 10 µM
CN(C)CCN1CCN(C(=O)c2ccn(C)c(=O)c2)CC1	-4.14%
Cc1ccc(NC2CCN(C(=O)COC3CCCCC3)CC2)nn1	5.94%
Cc1ccc(S(=O)(=O)NC(=O)CCC2CCCO2)cc1 (stereo unspecified)	-15.7%
CC1COCCN1C(=O)c1cccc(OCc2cscn2)c1 (stereo unspecified)	-9.93%
Cc1cc(C2CCCN2Cc2cc(=O)n(C)c(=O)n2C)on1 (stereo unspecified)	-4.72%
Cc1cncc(C(=O)N2C[C@@H]3CN(S(C)(=O)=O)CCO[C@@H]3C2)c1	-4.87%
CN1CC(=O)N(c2ccccc2)CC12CCN(C(=O)c1ccnnc1)C2 (stereo unspecified)	3.39%
CN(C)CCOCC1CN(C(=O)c2cccn2C)Cc2ccnn2C1 (stereo unspecified)	13.5%
Cc1cccc(CN2CC[C@@H]3[C@@H]2CCN3C(=O)c2ccno2)n1	-18.2%
Cn1cc(C2CC(=O)NC23CCN(C(=O)Cc2ccccn2)CC3)cn1 (stereo unspecified)	5.06%
O=C(O)[C@]12CCCN(Cc3cccs3)C[C@H]1CN(c1ncccn1)C2	7.58%
CCn1ncc2c1C(COC)CN(c1ncc(F)cn1)C2 (stereo unspecified)	14.6%
CCS(=O)(=O)N1CC[C@H]2C(=O)N(Cc3cccnc3)CCO[C@H]2C1	-80.4%
O=C1CC2(CCN(CC3CC3)C2)CN1c1cccnc1 (stereo unspecified)	-1.18%
CN(C)CCN1CCOCC2(CCN(Cc3ccc[nH]3)CC2)C1	0.626%
CN1C(=O)CC(c2ccccc2)C12CCN(CC1CCOCC1)CC2 (stereo unspecified)	1.02%
CN1CCN(C(=O)[C@H]2C[C@H]3[C@H](CCN3Cc3cccs3)O2)CC1	-7.64%
CN(Cc1cncnc1)[C@@H]1CN(C(=O)C2CC2)[C@@H]2CCCO[C@H]12	-112%
CC(=O)Nc1ccc(CN2C[C@@H]3CC[C@H]2CN(c2ncccn2)C3)cc1	-0.0298%
